The values that follow come from ChEMBL document CHEMBL1240328, “Selective compounds define Hsp90 as a major inhibitor of apoptosis in small-cell lung cancer” (Nat Chem Biol, 2007).

Activity calls are given as the source filed them. No cut-off for these calls is given here.

Assay [1] deals with Heat shock protein HSP 90-beta (Homo sapiens) (UniProt P08238). Kind of assay: Inhibition of HSP90-mediated antiapoptotic activity in human NCI-H526 cells assessed as induction of Akt degradation at 20 uM after 24 hrs by Western blot analysis. The class given is cell-based.
The target is the same in assay [2]. Nature of the assay: Inhibition of HSP90-mediated antiapoptotic activity in human NCI-H526 cells assessed as reduction in BAD phosphorylation at 20 uM after 24 hrs by Western blot analysis. The assay is classed as cell-based.
For another assay, the system named is NCI-H526. Nature of the assay: Inhibition of HSP70-mediated antiapoptotic activity in human NCI-H526 cells assessed as induction of caspase-3 cleavage after 24 hrs by Western blot analysis. The assay is classed as cell-based. The method, boiled down:
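NCI-H526 cells were treated for 24 h. PARP and caspase-3 cleavage were read by western blot of lysates in Tris/NaCl/NP-40 buffer. Apaf-1 complexes were immunoprecipitated with Apaf-1 antibody, using control IgG, then blotted.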

The target in assay [3] is Heat shock protein HSP 90-beta (Homo sapiens) (UniProt P08238). Nature of the assay: Inhibition of HSP90-mediated antiapoptotic activity in human NCI-H526 cells assessed as induction of cell death at 10 uM after 72 hrs by propidium iodide staining-based flow cytometry in presence of broad-spectrum caspase inhibitor Boc-D-FMK. The method, boiled down: (§1)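 NCI-H526 cells pretreated for 3 h with Boc-D-FMK (100 µM), then exposed to 10 µM for 72 h. Flow cytometry after JC-1 staining for mitochondrial potential and after propidium iodide staining for DNA content. n = 3.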

For assay [4] the target is unchanged. Kind of assay: Inhibition of HSP90-mediated antiapoptotic activity in human NCI-N417 cells assessed as subG1 accumulation at 2.5 uM after 72 hrs by propidium iodide staining-based flow cytometry. The assay is classed as cell-based. The conditions noted are these: NCI-H417. The method, boiled down:
(§2)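 Asynchronously growing cells were treated with compound, stained with propidium iodide and analysed by flow cytometry. The read-out was the percentage of cells with sub-G1 DNA content.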

Assay [5] has the same target. Kind of assay: Inhibition of HSP90-mediated antiapoptotic activity in human NCI-N417 cells assessed as subG1 accumulation at 15 uM after 72 hrs by propidium iodide staining-based flow cytometry. The assay is classed as cell-based. The conditions noted are these: NCI-H417. The method, boiled down:
as §2

The target is the same in assay [6]. Kind of assay: Inhibition of HSP90-mediated antiapoptotic activity in human SKBR3 cells assessed as induction of caspase-9 cleavage at 400 uM after 24 hrs by Western blot analysis. The assay is classed as cell-based. The conditions noted are these: SK-BR-3. The method, boiled down:
(§3)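 SKBr3 cells at 60–70% confluence were exposed to drug or DMSO vehicle. Lysis was in 50 mM Tris pH 7.4, 150 mM NaCl, 1% NP-40, with protein measured by BCA. Lysates of 20–100 µg were run on SDS-PAGE, blotted to nitrocellulose, probed with primary antibodies and detected with a peroxidase-conjugated secondary (1:5,000). Loading was checked with β-actin or PI(3)K p85.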

For assay [7] the target is unchanged. Nature of the assay: Inhibition of HSP90-mediated antiapoptotic activity in human NCI-H526 cells assessed as induction of caspase-2 cleavage at 10 uM after 24 hrs by Western blot analysis. The class given is cell-based. The method, boiled down:
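NCI-H526 cells at 60–70% confluence were exposed to drug or DMSO for 24 h. Lysed in 50 mM Tris pH 7.4, 150 mM NaCl, 1% NP-40, with protein measured by BCA. 20–100 µg run on SDS-PAGE and blotted to nitrocellulose. Probed with cleaved-protein antibodies and peroxidase secondary at 1:5,000, with β-actin as loading control.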

For assay [8] the target is unchanged. Nature of the assay: Inhibition of HSP90-mediated antiapoptotic activity in human SKBR3 cells assessed as induction of cell growth arrest at 50 uM after 24 hrs by propidium iodide staining-based flow cytometry. The note with it: SK-BR-3.
Assay [9] has the same target. Kind of assay: Inhibition of HSP90-mediated antiapoptotic activity in human NCI-H187 cells assessed as mitochondrial membrane depolarization at 5 uM after 72 hrs by JC-1 staining-based flow cytometry. The class given is cell-based. The method, boiled down: (§4)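 SCLC cells treated for 72 h with graded doses. Mitochondrial membrane potential read by flow cytometry after JC-1 staining, with green-only emission indicating depolarization. Sub-G1 DNA content read after propidium iodide staining. CCCP used as positive control. n = 3 repeat experiments.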

Assay [10] has the same target. Kind of assay: Inhibition of HSP90-mediated antiapoptotic activity in human NCI-H526 cells assessed as increase in caspase-3 activity at 10 uM after 72 hrs by fluorescence assay in presence of caspase-9 inhibitor Z-LEHD-FMK. The class given is cell-based. The method, boiled down:
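NCI-H526 cells pretreated with Z-LEHD-FMK (100 µM), then exposed to 10 µM for 72 h. Caspase-3 activation read by Z-DEVD-R110 fluorescence. Caspase-3 and PARP cleavage read by western blot. n = 3.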

Assay [11] has the same target. Kind of assay: Inhibition of HSP90-mediated antiapoptotic activity in human NCI-H187 cells assessed as subG1 accumulation at 25 uM after 72 hrs by propidium iodide staining-based flow cytometry. The assay is classed as cell-based. The method, boiled down:
as §4

Assay [12] has the same target. Nature of the assay: Inhibition of HSP90-mediated antiapoptotic activity in human SKBR3 cells assessed as induction of PARP cleavage at 20 uM after 24 hrs by Western blot analysis. The assay is classed as cell-based. The note with it: SK-BR-3. The method, boiled down: as §3
For assay [13] the target is unchanged. Kind of assay: Inhibition of HSP90-mediated antiapoptotic activity in human MCF7 cells assessed as induction of cell growth arrest at 100 uM after 24 hrs by propidium iodide staining-based flow cytometry.
For assay [14] the target is unchanged. Kind of assay: Inhibition of HSP90-mediated antiapoptotic activity in human MCF7 cells assessed as induction of cell growth arrest at 50 uM after 24 hrs by propidium iodide staining-based flow cytometry.
For assay [15] the target is unchanged. Kind of assay: Inhibition of HSP90-mediated antiapoptotic activity in human NCI-H526 cells assessed as reduction in BAD phosphorylation at 50 uM after 24 hrs by Western blot analysis. The assay is classed as cell-based.
Assay [16] has the same target. Nature of the assay: Inhibition of HSP90-mediated antiapoptotic activity in human MCF7 cells assessed as induction of caspase-3 cleavage at 400 uM after 24 hrs by Western blot analysis. The assay is classed as cell-based.
The target is the same in assay [17]. Nature of the assay: Inhibition of HSP90-mediated antiapoptotic activity in human NCI-H526 cells assessed as subG1 accumulation at 15 uM after 72 hrs by propidium iodide staining-based flow cytometry. The assay is classed as cell-based. The method, boiled down: as §4
The target is the same in assay [18]. Nature of the assay: Effect on HSP90-mediated Bcl-XL expression in human NCI-H526 cells at 25 uM after 24 hrs by Western blot analysis. The assay is classed as cell-based. The method, boiled down: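 NCI-H526 cells were exposed for 24 h to drug or DMSO vehicle. Lysates were made in 50 mM Tris pH 7.4, 150 mM NaCl, 1% NP-40 and quantified by BCA. Western blot used 20–100 µg protein per lane, with β-actin as loading control.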

Assay [19] has the same target. Kind of assay: Inhibition of HSP90-mediated antiapoptotic activity in human NCI-H526 cells assessed as induction of Akt degradation at 50 uM after 24 hrs by Western blot analysis. The class given is cell-based.
Assay [20] shares this target. Kind of assay: Inhibition of HSP90-mediated antiapoptotic activity in human SKBR3 cells assessed as induction of caspase-3 cleavage at 20 uM after 24 hrs by Western blot analysis. The assay is classed as cell-based. The conditions noted are these: SK-BR-3. The method, boiled down: as §3
The target is the same in assay [21]. Nature of the assay: Inhibition of HSP90-mediated antiapoptotic activity in human NCI-H526 cells assessed as reduction in BAD phosphorylation at 10 uM after 24 hrs by Western blot analysis. The class given is cell-based.
Assay [22] has the same target. Nature of the assay: Inhibition of HSP90-mediated antiapoptotic activity in human NCI-H526 cells assessed as subG1 accumulation at 5 uM after 72 hrs by propidium iodide staining-based flow cytometry. The assay is classed as cell-based. The method, boiled down:
as §4

Assay [23] has the same target. Kind of assay: Inhibition of HSP90-mediated antiapoptotic activity in human NCI-H526 cells assessed as mitochondrial membrane depolarization at 10 uM after 72 hrs by JC-1 staining-based flow cytometry in presence of broad-spectrum caspase inhibitor Boc-D-FMK. The class given is cell-based. The method, boiled down: as §1

Heat shock protein HSP 90-beta (Homo sapiens), sequence (P08238 whole entry): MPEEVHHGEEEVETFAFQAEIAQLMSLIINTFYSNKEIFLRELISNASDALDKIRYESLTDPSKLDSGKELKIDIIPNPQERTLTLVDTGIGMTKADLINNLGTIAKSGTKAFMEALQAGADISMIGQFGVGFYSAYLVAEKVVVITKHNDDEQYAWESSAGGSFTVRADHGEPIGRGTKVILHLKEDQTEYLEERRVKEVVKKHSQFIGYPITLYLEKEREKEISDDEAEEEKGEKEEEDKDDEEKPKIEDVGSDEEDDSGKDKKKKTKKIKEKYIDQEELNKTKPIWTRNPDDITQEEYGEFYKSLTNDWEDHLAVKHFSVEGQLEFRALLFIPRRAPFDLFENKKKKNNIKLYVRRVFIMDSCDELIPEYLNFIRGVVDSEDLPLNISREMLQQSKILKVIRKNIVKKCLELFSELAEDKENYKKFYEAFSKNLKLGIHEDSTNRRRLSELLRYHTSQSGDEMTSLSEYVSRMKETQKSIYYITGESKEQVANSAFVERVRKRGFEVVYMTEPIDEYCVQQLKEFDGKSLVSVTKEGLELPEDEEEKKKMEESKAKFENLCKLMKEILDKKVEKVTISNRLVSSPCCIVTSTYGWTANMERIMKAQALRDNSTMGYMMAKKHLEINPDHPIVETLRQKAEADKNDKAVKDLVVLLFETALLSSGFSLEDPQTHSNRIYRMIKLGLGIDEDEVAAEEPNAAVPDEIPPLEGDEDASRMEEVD

Regarding `O=CN1CC/C(=C/c2ccc3c(c2)OCO3)C1=O`, the outcome in [1], in assay [2], in assay [3], in assay [4], in [5] and in assay [6] was inactive. Moreover, the outcome in assay [7], in assay [8], in [9], in assay [10], in assay [11] and in assay [12] was inactive. Besides, the result in [14], in assay [15], in assay [16], in assay [17], in assay [18] and in assay [19] was inactive. The outcome in assay [20], in assay [21], in [22] and in assay [23] was inactive. Also, the inhibition result with NCI-H526 is “inactive”. In [13], the result was Active.
